# From PubChem
# D1 mod = allosteric modulators of human D1 dopamine receptor; B-score at 10 µM; HEK293 D1, CRE-luciferase, dopamine EC30 potentiation; actives deviate in either direction; AID 641; 58,000 compounds, 5.9% hits;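 active = luminescence count or its row- and column-corrected plate score outside the 99.7% band of the plate's sample wells, on either side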
# RORa activator = activators of human nuclear receptor RORA; P35398; CHO-K1 Gal4-RORA LBD luciferase reporter, luminescence; percent increase over mock-subtracted basal signal; activation, % at 10 µM; 65,000 compounds, 1.5% hits; AID 560;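 active = activation above the mean of all tested compounds plus 3 SD, cut at about 49% in these data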;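 note: 0% = DMSO-treated RORA cells and 100% = added signal equal to DMSO minus mock-transfected cells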
# HePTP inhibitor = inhibitors of human HePTP phosphatase | recombinant HePTP phosphatase activity, OD absorbance | inhibition, % at 20 µM | 110,000 compounds, 0.64% hits; in the data active = inhibition above about 50%;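 note: plate controls were vehicle for no effect and reference inhibitor for full effect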
# M1 antagonist = M1 muscarinic receptor (rat) antagonism; B-score at 10 µM; AID 628; CHO-M1 cells, Fluo-4 calcium, ACh EC80 antagonist mode; stronger effect = lower value; 64,000 compounds, 3.4% hits; P08482;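 active = calcium fluorescence response, raw or row-and-column corrected B-score, differing from the plate sample mean either way at a set confidence level, mostly lower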
# Target sequence (P08482 whole entry, looked up): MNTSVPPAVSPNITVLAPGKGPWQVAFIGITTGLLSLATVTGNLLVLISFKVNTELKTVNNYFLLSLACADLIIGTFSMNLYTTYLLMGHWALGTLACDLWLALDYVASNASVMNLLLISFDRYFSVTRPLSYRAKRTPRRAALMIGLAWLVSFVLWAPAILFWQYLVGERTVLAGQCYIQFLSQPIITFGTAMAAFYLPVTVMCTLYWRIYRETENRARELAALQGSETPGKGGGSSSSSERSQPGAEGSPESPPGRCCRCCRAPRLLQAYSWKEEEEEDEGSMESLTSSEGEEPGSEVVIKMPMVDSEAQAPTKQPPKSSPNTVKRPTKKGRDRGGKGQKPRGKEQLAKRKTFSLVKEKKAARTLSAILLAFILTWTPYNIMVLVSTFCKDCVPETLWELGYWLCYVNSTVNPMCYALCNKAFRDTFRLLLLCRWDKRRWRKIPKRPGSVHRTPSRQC
# M1 agonist = agonists of M1 muscarinic receptor | CHO-M1 cells, Fluo-4 calcium fluorescence, agonist mode; stronger effect = higher value | B-score at 10 µM | 64,000 compounds, 3% hits | AID 626;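 active = fluorescence rise, raw or as B-score row- and column-corrected plate score, outside the 99.7% band of its plate's samples, either direction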
# SF-1 act = activates the human nuclear receptor SF-1 | CHO-K1 Gal4-SF-1 LBD luciferase reporter; % increase over DMSO SF-1-specific signal | activation, % at 10 µM | 65,000 compounds, 1.9% hits;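 active = activation above the mean activation of all tested compounds plus 3 SD, cut at about 50% in these data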
#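 Assay system: CHO-K1 cells co-transfected with Gal4 DBD–human SF-1 LBD, 5xGal4 luciferase reporter / Input: 4,000 cells per well / Incubation: 20 h compound exposure at 37 °C after 1 h cell settling / Detection: SteadyLite luciferase luminescence / Control set: DMSO negative control and −SF1 background wells / Replication: one test per compound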
# Starred values were filed as active, the others as inactive; nt = not tested or not shown. Rows were chosen to be rich in hits. Some 8.2% of all compounds tested hit in one or more screens of this group.
SMILES,D1 mod,RORa activator,HePTP inhibitor,M1 antagonist,M1 agonist,SF-1 act
Cc1cc(-n2c(C)cc(C(=O)CN3C(=O)NC4(CCCCC4)C3=O)c2C)no1,-0.36,-4,-11,1.7*,0.48,-7
Cc1nc2ccc(F)cc2cc1C(=O)NCC1CCCO1 (stereo not given),nt,25,8,-0.96,-0.61,-19
COC(=O)CNC(=O)C12CC3(C)CC(C)(CC(C)(C3)C1)C2,0.018,-11,0,0.61,0.18,-1
COc1cc2cc3c(N)c(C(=O)NCc4ccco4)sc3nc2cc1OC,-0.028,80*,-2,-0.039,4,44
O=C(Cn1c(=O)oc2ccccc21)c1ccccc1,-2.6*,1,10,0.46,0.0042,-2
CCOC(=O)CSc1nc2cc(OCC)ccc2n1C,nt,nt,8,nt,nt,nt
CC(C)C(=O)Nc1cccc(NC(=O)CCN2C(=O)c3ccccc3S2(=O)=O)c1,0.69,-17,15,1.4*,0.51,-12
Cc1ccccc1-c1nc(-c2cccnc2)no1,0.21,43,-3,0.29,1.4,67*
O=C1NC(c2cccs2)Nc2sc3c(c21)CCCC3 (stereo not given),0.044,21,10,0.12,-0.75,70*
O=C(O)c1ncc(-c2ccccc2)cn1,-0.053,10,0,0.5,-0.14,-3
Cc1cc(N)n2ncc(-c3ccccc3)c2n1,1.5,88*,3,0.17,0.86,75*
CCOc1ccc2[nH]c(=O)c(CN(Cc3cccs3)Cc3nnnn3C(C)(C)CC)cc2c1,1.1,36,0,0.77,0.92,24
COC1=CC(CC(=O)c2ccc(OC)cc2)C(C(=O)c2ccccc2Cl)C=C1OC (stereo not given),nt,nt,95*,nt,nt,nt
Cc1c(-n2c(CN3C(=O)c4ccccc4C3=O)nc3ccccc3c2=O)c(=O)n(-c2ccccc2)n1C,-1.8,-5,8,1.5*,-1.5,-14
CN1CCCC1=NC(=S)CN1CCCC1=S,nt,nt,97*,nt,nt,nt
CCc1c(C)sc(NC(=O)CCc2ccc(OC)cc2)c1C(=O)OC,nt,nt,104*,nt,nt,nt
c1ccc(Cc2nnc3sc(-c4ccc5c(c4)OCO5)nn23)cc1,6.2*,-2,1,0.047,0.75,20
CN(C)c1ccc(NC(=O)CN2CCN(S(=O)(=O)c3cc(Cl)ccc3Cl)CC2)cc1,-0.69,8,-3,-0.8,-0.52,19
Cc1ccc(NC(=O)N(Cc2ccc3c(c2)OCO3)Cc2cc3cc4c(cc3[nH]c2=O)OCCO4)cc1,0.83,7,0,-0.32,0.63,49
CN=C(Nc1ccc(F)cc1)SC1CC(=O)N(c2ccccc2F)C1=O (stereo not given),nt,nt,-5,nt,nt,nt
CN(C)/C=C/C=C/C(=O)c1ccc(/C=C/C=C/N(C)C)o1,nt,nt,103*,nt,nt,nt
O=C1c2ccc3c4c(ccc(c24)C(=O)N1c1ccc2c(c1)oc1ccccc12)CC3,nt,nt,20,nt,nt,nt
O=C1CN(C(=O)CSc2nncn2-c2ccccc2)c2ccccc2N1,0.052,-15,5,0.029,0.091,2
COc1ccc(CC(C)CC(=O)NCCc2ccc(OC)c(OC)c2)cc1 (stereo not given),nt,nt,-5,nt,nt,nt
Cc1ccc(Cn2nnc3c(=O)[nH]c(C4CCCN(C(=O)Nc5ccc(F)cc5)C4)nc32)cc1 (stereo not given),2.1,-9,-1,0.002,-0.068,7
SMILES,D1 mod,RORa activator,HePTP inhibitor,M1 antagonist,M1 agonist,SF-1 act
O=S(=O)(Cc1ccccc1Cl)Nc1ccccn1,0.18,-1,6,-0.32,0.017,11
CC1=NN(c2ccc(S(N)(=O)=O)cc2)C(=O)/C1=C\c1ccc2c(c1)OCO2,nt,nt,63*,nt,nt,nt
Cc1nnc(SCC(=O)c2cc(C)n(-c3c(C)n(C)n(-c4ccccc4)c3=O)c2C)s1,-0.49,5,6,-1.5,0.93,16
Cc1ccc(-c2cc(C(=O)NCCCN3CCOCC3)no2)cc1,-4.2,-17,4,nt,nt,-14
C=CCNc1ncnc2c1cnn2-c1ccc(C)cc1C,-1.3,19,6,-0.11,0.13,16
Cn1c(=O)[nH]c(=O)c2c1nc(SCC(=O)Nc1ccccc1)n2Cc1ccccc1,3.7,28,7,0.31,-0.5,15
CCOc1ccccc1/C=C/C(=O)c1cccs1,nt,nt,-18,nt,nt,nt
Cc1c(C(=O)OCCOc2ccccc2)[nH]c2c1C(=O)CCC2,-3.8*,-7,-10,-1.9,-2.2,-21
Cc1cc(C(=O)CN2C(=O)c3ccccc3S2(=O)=O)c(C)n1CC1CCCO1 (stereo not given),-5.7*,-62,1,0.67,-0.27,-32
COc1ccc(/C=C(\NC(=O)c2ccccc2)C(=O)N/N=C/c2ccccn2)cc1,nt,nt,3,nt,nt,nt
Cc1cc(N)n2nc(-c3ccccc3)cc2n1,-3.4*,nt,4,0.35,1.3,nt
Nc1c(C(=O)NCCN2CCOCC2)c2nc3ccccc3nc2n1-c1ccccc1,0.015,-15,0,0.056,0.66,6
c1csc(-c2csc3ncnc(NCCCN4CCOCC4)c23)c1,0.16,-22,-10,0.011,2*,-7
Cc1cc(C)c2[nH]c3nc(C)cc(C)c3c(=O)c2c1,nt,nt,-13,nt,nt,nt
CC1=C(C#N)c2nc(N)c(C#N)c(C)c2/C1=C/c1ccc(-c2ccc(C(=O)O)c(Cl)c2)o1,nt,nt,102*,nt,nt,nt
COc1ccc(-c2cc(-c3ccc(OC)cc3)[nH]n2)cc1,0.029,65*,4,-1.9,-0.28,42
CC1CCCCN1C(=O)C1CC(c2ccc(F)cc2)=NO1 (stereo not given),-0.019,49*,8,0.05,0.35,63*
O=c1[nH]c(/C=C/c2ccc(O)cc2)nc2ccccc12,nt,nt,12,nt,nt,nt
CN(C)/C=C1\N=C(c2ccccc2Cl)OC1=O,nt,nt,-1,nt,nt,nt
Cc1cc(OCC(=O)Nc2ccc(-c3nc4ncccc4o3)cc2)ccc1Cl,nt,nt,63*,nt,nt,nt
CCn1c(SCc2nnc(-c3ccccc3)o2)nc2c1c(=O)n(C)c(=O)n2C,-0.39,31,6,1.5,2,-8
Cc1cc(C(=O)OCC(=O)N2CCc3ccccc32)c(C)o1,0.53,-2,6,-0.15,-0.59,54*
O=C(O)CC1S/C(=N/N=C/c2ccco2)NC1=O (stereo not given),nt,nt,7,nt,nt,nt
O=C1CCC(=O)N1c1nc2n(n1)C(c1ccccc1)C=C(c1ccc(Br)cc1)N2 (stereo not given),nt,-25,8,-0.64,26*,-5
O=C(NCc1ccc(Cl)cc1)c1cc(-c2ccco2)on1,0.083,-18,4,-0.34,0.26,-5
SMILES,D1 mod,RORa activator,HePTP inhibitor,M1 antagonist,M1 agonist,SF-1 act
CCCCc1ccc(-c2nc(-c3ccncc3)no2)cc1,0.29,59*,0,-0.28,-2,48
O=C(CC1Nc2ccccc2NC1=O)Nc1cccc(C(=O)O)c1 (stereo not given),nt,nt,52*,nt,nt,nt
CCOC(=O)c1oc2nc3c(cc2c1N)COC(C)(C)C3,-0.99,18,6,nt,nt,15
Cc1ccc(N2C(=O)c3n[nH]c(C)c3C2c2ccco2)cc1 (stereo not given),-0.84,67*,nt,-0.31,-0.28,41
CCCN1C(=O)c2cc(C(=O)O)ccc2C1O (stereo not given),0.88,0,7,0.042,-1.5,6
CCN(Cc1cc2ccc(C)cc2[nH]c1=O)C(=O)c1cccnc1,-0.11,-4,-1,0.013,0.056,12
